# Columns and labels:
# type 1 InsP3R (InsP3R1) = type 1 InsP3R (InsP3R1) (Mus musculus, UniProt P11881); test: Inhibition of Ins; type: cell-based; conditions: for IC50: read-out: Ins P3R antagonism IC50 (inhibition of Ins(1,4,5)P3-induced Ca2+ release), permeabilized L15 fibroblasts overexpressing InsP3R1, Ca2+ release induced by 250 nM Ins(1,4,5)P3
# Summary of the method: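 Mouse InsP3R1-overexpressing L15 fibroblasts, confluent (days 6–8), saponin-permeabilized (40 μg ml−1, 10 min); stores loaded 45 min with 150 nM free 45Ca2+, ATP, NaN3, pH 6.8; 30 °C. Efflux with 1 mM EGTA plus 10 μM thapsigargin, sampled every 2 min; Ins(1,4,5)P3 given 2 min, compound 6 min around it. Release taken as fractional loss over basal leak; Hill fits; 3–4 experiments in duplicate.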
# [1] = molecular target: T1, human type I Ins(1,4,5)P3 5-phosphatase (Homo sapiens, UniProt Q14642); test: Ins; type: biochemical; conditions: ratio of IC50 values
# T1 sequence (Q14642 1-412): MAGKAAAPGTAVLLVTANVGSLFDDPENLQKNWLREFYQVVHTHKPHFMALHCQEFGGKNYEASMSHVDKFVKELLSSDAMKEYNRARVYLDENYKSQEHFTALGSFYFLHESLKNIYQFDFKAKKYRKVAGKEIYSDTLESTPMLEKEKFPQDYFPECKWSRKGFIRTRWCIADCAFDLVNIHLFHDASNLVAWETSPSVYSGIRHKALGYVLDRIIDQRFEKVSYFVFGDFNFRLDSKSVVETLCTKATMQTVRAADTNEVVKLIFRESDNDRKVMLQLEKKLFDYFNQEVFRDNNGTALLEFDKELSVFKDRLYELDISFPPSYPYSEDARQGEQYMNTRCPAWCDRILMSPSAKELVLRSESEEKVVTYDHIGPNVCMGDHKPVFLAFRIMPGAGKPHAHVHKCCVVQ
# Summary of the method: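 Recombinant human type I Ins(1,4,5)P3 5-phosphatase; inhibition by test compound read by malachite green phosphate detection with 1.0 μmol Ins(1,4,5)P3 substrate.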
# InsP3R [2] = conditions: bovine adrenal cortex microsomes; ref Poitras, 1993; cited from earlier work
# InsP3R [3] = conditions: ref Vandeput, 2007; cited from earlier work
# type 1 InsP3R (InsP3R1), sequence (P11881 whole entry): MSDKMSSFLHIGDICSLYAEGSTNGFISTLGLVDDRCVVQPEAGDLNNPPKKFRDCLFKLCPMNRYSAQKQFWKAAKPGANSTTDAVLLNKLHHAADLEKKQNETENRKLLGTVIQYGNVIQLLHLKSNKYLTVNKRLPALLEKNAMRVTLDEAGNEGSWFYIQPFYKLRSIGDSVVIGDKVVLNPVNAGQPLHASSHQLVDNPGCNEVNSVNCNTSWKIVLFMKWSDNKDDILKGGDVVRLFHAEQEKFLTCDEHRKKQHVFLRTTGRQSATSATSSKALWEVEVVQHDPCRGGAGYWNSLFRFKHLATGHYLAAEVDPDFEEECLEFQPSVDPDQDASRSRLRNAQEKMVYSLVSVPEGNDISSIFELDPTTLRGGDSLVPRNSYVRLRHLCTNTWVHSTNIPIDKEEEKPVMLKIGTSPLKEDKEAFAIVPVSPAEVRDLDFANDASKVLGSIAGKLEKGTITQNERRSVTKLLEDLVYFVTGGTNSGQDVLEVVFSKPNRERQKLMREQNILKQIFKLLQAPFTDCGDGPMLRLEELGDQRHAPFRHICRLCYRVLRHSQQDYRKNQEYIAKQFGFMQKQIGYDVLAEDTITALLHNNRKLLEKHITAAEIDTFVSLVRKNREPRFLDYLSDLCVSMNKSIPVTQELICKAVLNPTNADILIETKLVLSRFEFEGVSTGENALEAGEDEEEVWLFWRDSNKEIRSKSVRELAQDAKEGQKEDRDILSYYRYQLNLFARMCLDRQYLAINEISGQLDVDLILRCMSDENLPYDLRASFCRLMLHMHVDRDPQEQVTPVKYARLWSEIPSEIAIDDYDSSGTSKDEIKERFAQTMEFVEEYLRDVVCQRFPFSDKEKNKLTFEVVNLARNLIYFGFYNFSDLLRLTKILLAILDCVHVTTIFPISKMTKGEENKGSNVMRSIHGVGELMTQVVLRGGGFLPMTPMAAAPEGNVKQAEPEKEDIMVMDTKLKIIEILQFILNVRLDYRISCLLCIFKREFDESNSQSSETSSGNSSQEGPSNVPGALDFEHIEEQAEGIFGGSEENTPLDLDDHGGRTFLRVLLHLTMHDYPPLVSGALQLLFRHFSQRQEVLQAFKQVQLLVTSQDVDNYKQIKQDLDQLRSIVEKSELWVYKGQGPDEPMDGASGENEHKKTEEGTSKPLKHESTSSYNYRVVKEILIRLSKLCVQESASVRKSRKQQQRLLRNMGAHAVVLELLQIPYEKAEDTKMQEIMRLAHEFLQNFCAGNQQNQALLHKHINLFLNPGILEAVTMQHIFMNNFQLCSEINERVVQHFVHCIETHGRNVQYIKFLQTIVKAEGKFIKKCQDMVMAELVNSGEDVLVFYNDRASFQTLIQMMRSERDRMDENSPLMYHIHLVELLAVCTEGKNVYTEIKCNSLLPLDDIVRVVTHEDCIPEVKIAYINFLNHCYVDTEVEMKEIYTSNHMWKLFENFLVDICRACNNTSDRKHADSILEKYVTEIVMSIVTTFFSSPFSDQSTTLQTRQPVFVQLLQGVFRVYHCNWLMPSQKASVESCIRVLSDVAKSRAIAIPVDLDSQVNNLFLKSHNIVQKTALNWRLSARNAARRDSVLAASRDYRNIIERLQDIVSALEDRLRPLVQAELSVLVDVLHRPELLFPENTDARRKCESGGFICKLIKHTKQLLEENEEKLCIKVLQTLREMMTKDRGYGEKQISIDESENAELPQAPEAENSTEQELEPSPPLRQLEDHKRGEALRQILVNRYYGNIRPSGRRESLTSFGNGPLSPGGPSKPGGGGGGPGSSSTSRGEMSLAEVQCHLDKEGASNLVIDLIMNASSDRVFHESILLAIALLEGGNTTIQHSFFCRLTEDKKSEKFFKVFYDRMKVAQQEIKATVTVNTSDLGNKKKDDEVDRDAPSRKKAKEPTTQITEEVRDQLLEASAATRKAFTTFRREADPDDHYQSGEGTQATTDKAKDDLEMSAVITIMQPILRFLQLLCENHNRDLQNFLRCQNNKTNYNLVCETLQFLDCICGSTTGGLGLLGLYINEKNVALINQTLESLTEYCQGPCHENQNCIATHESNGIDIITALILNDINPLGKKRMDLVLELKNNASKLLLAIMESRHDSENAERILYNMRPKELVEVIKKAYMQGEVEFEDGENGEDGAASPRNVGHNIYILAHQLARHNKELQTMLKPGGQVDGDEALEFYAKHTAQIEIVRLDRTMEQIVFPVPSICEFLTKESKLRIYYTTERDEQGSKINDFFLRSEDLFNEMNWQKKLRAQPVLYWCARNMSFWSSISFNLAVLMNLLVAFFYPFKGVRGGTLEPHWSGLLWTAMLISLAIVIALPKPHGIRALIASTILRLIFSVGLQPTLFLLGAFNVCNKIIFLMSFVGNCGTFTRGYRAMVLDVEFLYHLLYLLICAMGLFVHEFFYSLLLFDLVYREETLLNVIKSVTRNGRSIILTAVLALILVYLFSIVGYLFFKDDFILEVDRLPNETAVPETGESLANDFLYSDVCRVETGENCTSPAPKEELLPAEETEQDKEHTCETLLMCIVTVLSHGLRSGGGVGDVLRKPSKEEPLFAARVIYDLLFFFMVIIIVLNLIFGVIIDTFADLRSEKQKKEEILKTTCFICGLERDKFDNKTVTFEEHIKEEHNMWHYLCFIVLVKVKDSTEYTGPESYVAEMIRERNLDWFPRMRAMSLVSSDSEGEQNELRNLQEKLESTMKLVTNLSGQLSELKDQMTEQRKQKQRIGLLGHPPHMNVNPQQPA
smiles,measurement,setting,value
"O=P(O)(O)Oc1cc(OP(=O)(O)O)c(-c2cc(OP(=O)(O)O)c(OP(=O)(O)O)cc2OP(=O)(O)O)cc1OP(=O)(O)O [Compound 8, 2,2′,4,4′,5,5′-Biphenylhexakisphosphate]",Mode of inhibition at the InsP3R,"type 1 InsP3R (InsP3R1); 200 nM compound at various Ins(1,4,5)P3 concentrations, Lineweaver-Burk plot",competitive inhibitor
same,"Effect on Ins(1,4,5)P3-induced Ca2+ release","type 1 InsP3R (InsP3R1); 200 nM compound, low (0.1 μM) Ins(1,4,5)P3, not at high (3 μM) Ins(1,4,5)P3",strongly inhibited
same,IC50,type 1 InsP3R (InsP3R1),187 nM
same,"5-phosphatase inhibition, fold more potent than (10)",[1],≥ 20 fold
same,"5-phosphatase inhibition, times better than (4)",[1],~4 times
O=P(O)(O)Oc1ccc(OCCOc2ccc(OP(=O)(O)O)c(OP(=O)(O)O)c2)cc1OP(=O)(O)O [Compound 10],IC50,type 1 InsP3R (InsP3R1),> 5000 nM
same,Inhibition of Ca2+ release,"type 1 InsP3R (InsP3R1); up to 10 μM compound, 250 nM Ins(1,4,5)P3",ineffective
O=P(O)(O)Oc1cc(OP(=O)(O)O)c(OP(=O)(O)O)cc1OCCOc1cc(OP(=O)(O)O)c(OP(=O)(O)O)cc1OP(=O)(O)O [Compound 9],IC50,type 1 InsP3R (InsP3R1),380 nM
same,"5-phosphatase inhibition, fold weaker than (8)",[1],7 fold
"O=P(O)(O)O[C@@H]1[C@H](O)[C@H](O)[C@@H](OP(=O)(O)O)[C@H](OP(=O)(O)O)[C@H]1O [Compound 1, Myo-inositol 1,4,5-trisphosphate, reference compound]",Kd,"type 1 InsP3R (InsP3R1); read-out: apparent Kd for Ins(1,4,5)P3 at the receptor, absence of (8), Lineweaver-Burk plot of Ca2+ release",400 nM
"O=P(O)(O)Oc1ccc(OP(=O)(O)O)c(OP(=O)(O)O)c1 [Compound 2, Benzene 1,2,4-trisphosphate]","Blocking of [3H]Ins(1,4,5)P3 binding, fold weaker than Ins(1,4,5)P3",InsP3R [2],"~10,000 fold"
"O=P(O)(O)Oc1cc(OP(=O)(O)O)cc(-c2c(OP(=O)(O)O)cc(OP(=O)(O)O)cc2OP(=O)(O)O)c1 [Compound 4, biphenyl 2,3′,4,5′,6-pentakisphosphate, reference compound]","IC50 as Ins(1,4,5)P3 receptor antagonist",InsP3R [3],low micromolar range
same,IC50,type 1 InsP3R (InsP3R1),417 nM
